Converted amounts (≈) assume the structure as drawn. The source made the active and inactive calls. The calls are words filed in the database; no cut-off is given here. Where a SMILES comes first, the peptide text is derived from it. Bridges are numbered along the chain shown (N, C = ends). [ ]: non-standard residue; d: D form. The star is where a group is joined. Ileψ(thiazoline)Cys = CC[C@H](C)[C@H](N)C1=N[C@H](C(=O)*)CS1; dOrn = NCCC[C@@H](N)C(=O)O

As a reminder, the MIC is the least concentration at which growth counts as inhibited.

Assay [1] deals with Mycobacterium tuberculosis. Kind of assay: Antimicrobial activity against Mycobacterium bovis BCG by resazurine microtiter assay in presence of 1 mg/liter CCCP. It counts as functional. As to conditions: variant bovis BCG, Urine. In short, it runs like this:
(§1)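 Resazurin microdilution MIC (serial twofold dilutions, 8 days at 37°C plus 2 days after resazurin) run with a fixed subinhibitory level of efflux pump inhibitor (valinomycin, reserpine or CCCP) present throughout. Triplicate, repeated at least three times.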

In assay [2] the test system is Mycobacterium tuberculosis. Kind of assay: Antimicrobial activity against Mycobacterium bovis BCG by resazurine microtiter assay. As to conditions: variant bovis BCG, Urine. The class given is functional. An outline of the steps:
(§2)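 Resazurin microdilution in liquid medium: serial twofold compound dilutions, plates incubated 8 days at 37°C, then 2 more days after adding resazurin. MIC read from the indicator. Run in triplicate and repeated at least three times.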
(In general: Resazurin is reduced to fluorescent resorufin, in cell work by metabolically active cells.)

For assay [3], the system named is Mycobacterium tuberculosis. The assay can be described thus: Antimicrobial activity against Mycobacterium bovis BCG by twofold dilution method. The class given is functional. As to conditions: variant bovis BCG. In short, it runs like this:
(§3)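 Agar MIC: log-phase cultures diluted to 10^5 cells/ml, 10 µl spotted onto Middlebrook 7H10 plates with serial twofold antibiotic dilutions. Visible growth scored after 21 days at 37°C. Triplicate, repeated at least three times.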

Assay [4] deals with Mycobacterium tuberculosis. Kind of assay: Effect on intracellular redox potential in wild-type Mycobacterium bovis BCG assessed as accumulation of formazan at 5 mg/liter after 1 hr by MTT assay. The class given is functional, organism-based. As to conditions: variant bovis BCG. In short, it runs like this:
(§4)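 MTT reduction as an index of intracellular redox potential: cultures at OD600 0.2 treated with drug or solvent for 1 h at 37°C in quadruplicate wells, MTT (2 mg/ml stock) added, 3 h further incubation. Formazan solubilised with 10% SDS, 30 min shaking, absorbance at 600 nm. Repeated at least three independent times.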
On the technique in general: Tetrazolium assays rely on reduction of a dye to a coloured formazan, in cell work by metabolically active cells.

Assay [5] has as its system Mycobacterium tuberculosis. The assay can be described thus: Antimicrobial activity against Mycobacterium bovis BCG harboring pPAZ23 carrying p27-p55 operon by twofold dilution method. The class given is functional. Particulars: variant bovis BCG. An outline of the steps: as §3
Assay [6] deals with Mycobacterium tuberculosis. Kind of assay: Decrease in intracellular redox potential in wild-type Mycobacterium bovis BCG assessed as decreased accumulation of formazan at 256 mg/liter after 1 hr by MTT assay. The class given is functional, variant bovis BCG. The arrangement: scale not given: the % may be the effect or the level left. An outline of the steps: as §4
Assay [7] concerns Mycobacterium tuberculosis. The assay can be described thus: Ratio of MIC for Mycobacterium bovis BCG harboring pPAZ23 carrying p27-p55 operon to MIC for wild-type Mycobacterium bovis BCG. The class given is functional, variant bovis BCG.
Assay [8] has as its system Mycobacterium tuberculosis. The assay can be described thus: Ratio of MIC for wild type Mycobacterium bovis BCG to MIC for Mycobacterium bovis BCG KOP55 harboring inactivated p55 gene. The class given is functional, variant bovis BCG.
Assay [9] has as its system Mycobacterium tuberculosis. The assay can be described thus: Increase in intracellular redox potential in wild-type Mycobacterium bovis BCG assessed as increased accumulation of formazan at 5 mg/liter after 1 hr by MTT assay. The class given is functional, variant bovis BCG. In short, it runs like this: as §4
Assay [10] deals with Mycobacterium tuberculosis. Kind of assay: Antimicrobial activity against Mycobacterium bovis BCG by resazurine microtiter assay in presence of 0.1 mg/liter valinomycin. It counts as functional. Particulars: variant bovis BCG, Urine. In short, it runs like this:
as §1

Assay [11] has as its system Mycobacterium tuberculosis. Kind of assay: Antimicrobial activity against Mycobacterium bovis BCG by resazurine microtiter assay in presence of 0.5 mg/liter reserpine. It counts as functional. Particulars: variant bovis BCG, Urine. An outline of the steps:
as §1

Assay [12] relates to Mycobacterium tuberculosis. Kind of assay: Ratio of MIC for wild type Mycobacterium bovis BCG to MIC for wild type Mycobacterium bovis BCG in presence of 1 mg/liter CCCP. The class given is functional, variant bovis BCG.
In assay [13] the test system is Mycobacterium tuberculosis. The assay can be described thus: Antimicrobial activity against Mycobacterium bovis BCG harboring pPAZ23 carrying p27-p55 operon by resazurine microtiter assay. Particulars: variant bovis BCG, Urine. It counts as functional. In short, it runs like this: as §2

Take `CC[C@H](C)[C@H](N)C1=N[C@H](C(=O)N[C@@H](CC(C)C)C(=O)N[C@H](CCC(=O)O)C(=O)N[C@H](C(=O)N[C@H]2CCCCNC(=O)[C@H](CC(N)=O)NC(=O)[C@@H](CC(=O)O)NC(=O)[C@H](Cc3cnc[nH]3)NC(=O)[C@@H](Cc3ccccc3)NC(=O)[C@H]([C@@H](C)CC)NC(=O)[C@@H](CCCN)NC2=O)[C@@H](C)CC)CS1` [BACITRACIN] ({Ileψ(thiazoline)Cys}-L[dE]IK[dOrn]I[dF]H[dD]N; lactam 4-C): the MIC in assay [1] and in [2] was > 256 µg/mL each time.
Regarding `N#CC(C#N)=NNc1cccc(Cl)c1` [CARBONYL CYANIDE M-CHLOROPHENYLHYDRAZONE], the minimal inhibitory concentration (MIC) in [2] is 4 µg/mL (≈ 19.5 µM).
As for `CN(C)CCCN1c2ccccc2Sc2ccc(Cl)cc21` [CHLORPROMAZINE], in [3], the minimum inhibitory concentration (MIC) worked out at 4 µg/mL (≈ 12.5 µM).
Take `CC(C)/N=c1\cc2n(-c3ccc(Cl)cc3)c3ccccc3nc-2cc1Nc1ccc(Cl)cc1` [CLOFAZIMINE]: the result in assay [4] was inactive. For the same molecule, the minimal inhibitory concentration (MIC) in [5] and in assay [3] was 0.1 µg/mL (≈ 0.211 µM) in each case.
In the case of `CN(C)C(=O)/N=N/C(=O)N(C)C` [DIAMIDE], the Activity in [6] is reported as 25%.
For `Clc1ccc(COC(Cn2ccnc2)c2ccc(Cl)cc2Cl)cc1` (centres undefined) [ECONAZOLE], the minimum inhibitory concentration (MIC) worked out at 12.8 µg/mL (≈ 33.5 µM) in [5] and 6.4 µg/mL (≈ 16.8 µM) in [3]. The Ratio was 2 in assay [7] and 4 in assay [8].
The molecule `CC[C@@H](CO)NCCN[C@@H](CC)CO` [ETHAMBUTOL] returned an MIC in [2] of 4 µg/mL (≈ 19.6 µM).
For the molecule `CC1=CC(=O)c2ccccc2C1=O` [MENADIONE], the “fold change (FC)” value in assay [9] is listed as 3.5.
`CO[C@@H]1[C@@H](OC(N)=O)[C@@H](O)[C@H](Oc2ccc3c(O)c(NC(=O)c4ccc(O)c(CC=C(C)C)c4)c(=O)oc3c2C)OC1(C)C` [NOVOBIOCIN]: the MIC was found to be 8 µg/mL in assay [10], 4 µg/mL in assay [1], 16 µg/mL (≈ 26.1 µM) in [2] and 8 µg/mL in assay [11]. Besides, the Ratio in assay [12] was found to be 4.
Molecule `O=[N+]([O-])c1cn2c(n1)OC[C@@H](OCc1ccc(OC(F)(F)F)cc1)C2` [PRETOMANID] showed an MIC in [2] of 0.25 µg/mL (≈ 0.696 µM).
Same read-out and setting: the result for `COC(=O)[C@H]1[C@H]2C[C@@H]3c4[nH]c5cc(OC)ccc5c4CCN3C[C@H]2C[C@@H](OC(=O)c2cc(OC)c(OC)c(OC)c2)[C@@H]1OC` [RESERPINE] reads 2 µg/mL (≈ 3.29 µM).
As for `CO[C@H]1/C=C/O[C@@]2(C)Oc3c(C)c(O)c4c(O)c(c(/C=N/N5CCN(C)CC5)c(O)c4c3C2=O)NC(=O)/C(C)=C\C=C\[C@H](C)[C@H](O)[C@@H](C)[C@@H](O)[C@@H](C)[C@H](OC(C)=O)[C@@H]1C` [RIFAMPIN], the MIC is 0.0016 µg/mL in assay [10]; 0.0008 µg/mL in assay [1]; 0.0032 µg/mL (≈ 0.00389 µM) in assay [2]; 0.0032 µg/mL (≈ 0.00389 µM) in [13]; 0.0016 µg/mL in assay [11]. The Ratio in [12] turned out to be 4.
Take `Oc1cc(Cl)ccc1Oc1ccc(Cl)cc1Cl` [TRICLOSAN]: inhibition of growth in [3] (MIC) required 8 µg/mL (≈ 27.6 µM).
Molecule `CC(C)[C@@H]1NC(=O)[C@H](C)OC(=O)[C@@H](C(C)C)NC(=O)[C@@H](C(C)C)OC(=O)[C@H](C(C)C)NC(=O)[C@H](C)OC(=O)[C@@H](C(C)C)NC(=O)[C@@H](C(C)C)OC(=O)[C@H](C(C)C)NC(=O)[C@H](C)OC(=O)[C@@H](C(C)C)NC(=O)[C@@H](C(C)C)OC1=O` [VALINOMYCIN] came in with a minimum inhibitory concentration (MIC) in assay [2] of 0.4 µg/mL (≈ 0.36 µM).
As for `CN[C@H](CC(C)C)C(=O)N[C@H]1C(=O)N[C@@H](CC(N)=O)C(=O)N[C@H]2C(=O)N[C@H]3C(=O)N[C@H](C(=O)N[C@H](C(=O)O)c4cc(O)cc(O)c4-c4cc3ccc4O)[C@H](O)c3ccc(c(Cl)c3)Oc3cc2cc(c3O[C@@H]2O[C@H](CO)[C@@H](O)[C@H](O)[C@H]2O[C@H]2C[C@](C)(N)[C@H](O)[C@H](C)O2)Oc2ccc(cc2Cl)[C@H]1O` [VANCOMYCIN], the MIC in assay [1] was determined as 4 µg/mL; in assay [2], 4 µg/mL (≈ 2.76 µM); in assay [13] it was 8 µg/mL (≈ 5.52 µM). Moreover, the Ratio amounted to 2 in assay [7] and 16 in assay [8].
